# Substitutions are numbered along the chain they refer to. Values joined by “and” are separate entries in the source; they are usually repeats but may differ in a detail not shown here. Equal entries are not always repeated.
# Legend:
# [1] = target: T1, Methylated-DNA--protein-cysteine methyltransferase (Homo sapiens, UniProt P16455); experiment: concentration required to reduce AGT activity to 50% of control rate in HT-29 cell extract.; type: cell-based
# T1 sequence (P16455 whole entry): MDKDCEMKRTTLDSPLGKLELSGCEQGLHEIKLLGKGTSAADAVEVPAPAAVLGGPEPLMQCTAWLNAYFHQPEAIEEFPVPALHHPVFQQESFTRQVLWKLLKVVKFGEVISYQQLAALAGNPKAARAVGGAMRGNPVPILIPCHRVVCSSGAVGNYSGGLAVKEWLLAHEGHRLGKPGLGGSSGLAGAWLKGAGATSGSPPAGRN
# How it was run: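 HT29 cell extract AGT assay; IC50 is the inhibitor concentration reducing AGT activity to 50% of the control rate.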
# [2] = target: T2, Methylated-DNA--protein-cysteine methyltransferase (Homo sapiens) (UniProt P16455); experiment: Percent of AGT inactivation in HT-29 cell extract at 1 mM concentration.
# T2 sequence (whole entry): T1 sequence (P16455 whole entry)
# [3] = target: T1, Methylated-DNA--protein-cysteine methyltransferase; experiment: Inhibition of AGT activity to 50% of control rate in HT-29 cell extract; type: cell-free
# [4] = target: T1, Methylated-DNA--protein-cysteine methyltransferase; experiment: concentration required to reduce AGT activity to 50% of control rate in intact HT-29 human colorectal carcinoma cells; type: cell-based
# How it was run: (§1)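 HT29 cells were grown 3 days in EMEM with 10% FCS, then exposed for 4 h to inactivator in serum-free EMEM (DMSO final 1% or 0.1%). Cells were trypsinized, washed and counted by trypan blue; pellets of 10⁷ cells were homogenized in Tris-HCl pH 8.3 buffer with EDTA, DTT and 200 mM NaCl. AGT activity was assayed in the extracts, and the concentration depleting whole-cell AGT activity by 50% was calculated.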
# [5] = target: T2, Methylated-DNA--protein-cysteine methyltransferase (Homo sapiens); experiment: Percent AGT inactivation in HT-29 cell extract at 1 mM; type: cell-based
# [6] = target: T1, Methylated-DNA--protein-cysteine methyltransferase; experiment: (§2) concentration required to reduce AGT activity to 50% of control rate in intact HT-29 human colorectal carcinoma cells.; type: cell-based; how it was run: as §1
# [7] = target: T1, Methylated-DNA--protein-cysteine methyltransferase; experiment: as §2; type: cell-based; how it was run: as §1; remark: listed apart in the source
# [8] = target: T2, Methylated-DNA--protein-cysteine methyltransferase (Homo sapiens); experiment: Compound was evaluated for inactivation of 156A mutant AGT
# How it was run: (§3)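 Recombinant wild-type or mutant (P140K, Y158H, G160R, G156A) AGT, made in E. coli with an N-terminal His6 tag and purified by metal affinity, was preincubated with inhibitor for 30 min at 37 °C in 50 mM Tris-HCl pH 7.5, 0.1 mM EDTA, 5 mM DTT and hemocyanin. Residual activity was measured over a further 30 min with methylated DNA substrate. ED50 was read from a plot of % activity lost against inhibitor amount, with a maximum of […] inhibitor.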
# [9] = system: T3, Methylated-DNA--protein-cysteine methyltransferase (Homo sapiens), P16455 [G160R]; experiment: Compound was evaluated for inactivation of G160R mutant AGT; how it was run: as §3
# T3 sequence (whole entry): T1 sequence (P16455 whole entry) with G160R
# [10] = system: T4, Methylated-DNA--protein-cysteine methyltransferase (Homo sapiens), P16455 [P140K]; experiment: Compound was evaluated for inactivation of P140K mutant AGT; how it was run: as §3
# T4 sequence (whole entry): T1 sequence (P16455 whole entry) with P140K
# [11] = target: T2, Methylated-DNA--protein-cysteine methyltransferase (Homo sapiens); experiment: Compound was evaluated for inactivation of Wild type AGT; how it was run: as §3
# [12] = system: T5, Methylated-DNA--protein-cysteine methyltransferase (Homo sapiens), P16455 [Y158H]; experiment: Compound was evaluated for inactivation of Y158H mutant AGT; how it was run: as §3
# T5 sequence (whole entry): T1 sequence (P16455 whole entry) with Y158H
# COLO 205 [13] = experiment: Cytotoxicity of compound in COLO 205 cell line; type: functional, cell-based; details: Homo sapiens
# How it was run: (§4)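 Colony-forming assay: exponentially growing cells were preincubated 1 h with 10 µM AGT inactivator (0.1% DMSO), then given temozolomide 0–1000 µM final (1% DMSO) for 4 h at 37 °C. Cells were then plated: HT29 on plastic, Colo205 in 0.15% agarose, with inactivator kept at 10 µM. After about 2 weeks, colonies were stained (crystal violet for HT29, MTT for Colo205) and counted. Temozolomide IC50 is mean ± SD of 3 independent experiments.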
# HT-29 [14] = experiment: Cytotoxicity of compound in HT-29 cell line; type: functional, cell-based; details: Homo sapiens; how it was run: as §4
# [15] = system: T3, Methylated-DNA--protein-cysteine methyltransferase (Homo sapiens), P16455 [G160R]
# [16] = system: T4, Methylated-DNA--protein-cysteine methyltransferase (Homo sapiens), P16455 [P140K]
# COLO 205 [17] = experiment: Level of AGT activity in COLO 205 cell line; type: functional, cell-based; details: Homo sapiens
# HT-29 [18] = experiment: Level of AGT activity in HT-29 cell line; type: functional, cell-based; details: Homo sapiens
structure (smiles),measurement,setting,value
CC/C=C\CCOc1[nH]c(N)nc2ncnc1-2,IC50,[1],> 1 mM
same,Inactivation,[2],32%
Nc1nc(OCC2=CCCC2)c2[nH]cnc2n1,IC50,[3],0.39 µM
same,IC50,[4],0.2 µM
Nc1nc(OCC2=CCCCC2)c2[nH]cnc2n1,IC50,[3],1.6 µM
CCC(COc1nc(N)nc2[nH]cnc12)(OC)OC,IC50,[3],> 1000 µM
same,Inactivation,[5],0%
CC(=O)COc1nc(N)nc2[nH]cnc12,IC50,[3],192 µM
same,IC50,[6],95 µM and 119 µM
C=C(CC)COc1nc(N)nc2[nH]cnc12,IC50,[3],16 µM
CCCCCOc1nc(N)nc2[nH]cnc12,IC50,[3],1010 µM
Nc1nc(OCC2CCC2)c2[nH]cnc2n1,IC50,[1],> 1 mM
same,Inactivation,[2],34%
C=CCCCCOc1nc(N)nc2[nH]cnc12,Inactivation,[5],65%
CCC(=O)COc1nc(N)nc2nc[nH]c12,IC50,[3],151 µM
same,IC50,[6],94.5 µM and 93.2 µM
CC(C)C(=O)COc1nc(N)nc2nc[nH]c12,IC50,[1],> 1 mM
same,Inactivation,[2],31%
COC(COc1[nH]c(N)nc2ncnc1-2)(OC)c1ccccc1,Inactivation,[5],0%
C=C(C)COc1nc(N)nc2nc[nH]c12,IC50,[3],25 µM
same,IC50,[6],13.5 µM and 9.9 µM
CCCCCCCOc1nc(N)nc2[nH]cnc12,IC50,[3],> 100 µM
same,Inactivation,[5],10%
CCOC(C)(COc1nc(N)nc2[nH]cnc12)OCC,IC50,[3],> 1000 µM
same,Inactivation,[5],0%
CCCOc1nc(N)nc2[nH]cnc12,Inactivation,[2],24%
CCCOc1nc(N)nc2nc[nH]c12,IC50,[1],> 1 mM
CCCCCCOc1[nH]c(N)nc2ncnc1-2,IC50,[3],554 µM
CCOc1nc(N)nc2nc[nH]c12,IC50,[3],> 1000 µM
C=CCOc1nc(N)nc2nc[nH]c12,IC50,[7],5.1 µM
same,IC50,[3],8.5 µM
same,IC50,[6],2.7 µM
Nc1nc(OCC(=O)c2ccccc2)c2[nH]cnc2n1,IC50,[1],> 1 mM
same,Inactivation,[5],0%
Nc1nc(OCC2=CCCC2)c2nc[nH]c2n1,ED50,[8],113 µM
same,ED50,[9],13 µM
same,ED50,[10],> 1500 µM
same,ED50,[11],0.3 µM
same,ED50,[12],1500 µM
Cn1nnc2c(C(N)=O)ncn2c1=O.Nc1nc(OCC2=CCCC2)c2[nH]cnc2n1,IC50,COLO 205 [13],36 µM
same,IC50,HT-29 [14],299 µM
CC(C)C1(COc2nc(N)nc3[nH]cnc23)OCCO1,Inactivation,[5],54%
CC(C)CCOc1nc(N)nc2nc[nH]c12,IC50,[1],> 1 mM
Nc1nc(OCC2=CCC2)c2[nH]cnc2n1,IC50,[3],0.55 µM
CCCCOc1nc(N)nc2[nH]cnc12,IC50,[3],493 µM
COc1nc(N)nc2nc[nH]c12 [METHYLGUANINE],IC50,[3],428 µM
same,IC50,[4],248 µM
C=C(C)[C@H]1CC=C(COc2nc(N)nc3[nH]cnc23)CC1,IC50,[3],2.6 µM
Nc1nc(Oc2cccs2)c2[nH]cnc2n1,IC50,[3],0.003 µM
C=C(COc1nc(N)nc2[nH]cnc12)C(C)C,IC50,[1],> 1 mM
same,Inactivation,[2],22%
CCOc1nc(N)nc2[nH]cnc12,Inactivation,[5],0%
COC(COc1nc(N)nc2nc[nH]c12)(OC)c1ccccc1,IC50,[3],> 1000 µM
C#CCOc1nc(N)nc2nc[nH]c12,IC50,[3],20 µM
same,IC50,[6],11.5 µM and 11.9 µM
Cn1nnc2c(C(N)=O)ncn2c1=O.Nc1nc(OCc2ccccc2)c2[nH]cnc2n1,IC50,COLO 205 [13],14 µM
same,IC50,HT-29 [14],86 µM
Nc1nc(OCc2ccccc2)c2nc[nH]c2n1,ED50,[8],60 µM
same,ED50,[12],620 µM
same,ED50,[15],4.7 µM
same,ED50,[16],> 1500 µM
Nc1nc(OCCc2ccccc2)c2nc[nH]c2n1,IC50,[3],548 µM
C=C(COc1nc(N)nc2nc[nH]c12)c1ccccc1,IC50,[3],77 µM
same,IC50,[6],37.5 µM and 39.6 µM
Nc1nc(OCC2CCCCC2)c2nc[nH]c2n1,IC50,[1],> 1 mM
same,Inactivation,[5],0%
Cn1nnc2c(C(N)=O)ncn2c1=O [TEMOZOLOMIDE],IC50,COLO 205 [13],343 µM
same,Level,COLO 205 [17],1160 fM/mg
same,Level,HT-29 [18],908 fM/mg
same,IC50,HT-29 [14],951 µM
Nc1nc(OCC2CC=CCC2)c2[nH]cnc2n1 (stereo not drawn),IC50,[1],> 1 mM
same,Inactivation,[2],32%
Nc1nc(OCC2CCCC2)c2nc[nH]c2n1,IC50,[1],> 1 mM
same,Inactivation,[2],0%
CC1(C)OCC(COc2nc(N)nc3[nH]cnc23)O1 (stereo not drawn),IC50,[3],> 1000 µM
same,Inactivation,[5],0%
CC/C=C/CCOc1nc(N)nc2[nH]cnc12,Inactivation,[5],88%
CC(C)CCOc1nc(N)nc2[nH]cnc12,Inactivation,[2],24%

# — ChEMBL document CHEMBL1133481, “Resistance-modifying agents. 8. Inhibition of O(6)-alkylguanine-DNA alkyltransferase by O(6)-alkenyl-, O(6)-cycloalkenyl-, and O(6)-(2-oxoalkyl)guanines and potentiation of temozolomide cytotoxicity in vitro by O(6)-(1-cyclopentenylmethyl)guanine” (J Med Chem, 2000)
